Data taken from ChEMBL document CHEMBL1121652, “Allylprodine analogues as receptor probes. Evidence that phenolic and nonphenolic ligands interact with different subsites on identical opioid receptors” (J Med Chem, 1981).
Calls of active or inactive are those of the source.

Legend:
Mus musculus [1] = test: Compound was evaluated for antagonist activity only at subagonistic dose of 120 uM/kg levels in mice by mouse hotplate procedure; assay type: functional
Mus musculus [2] = test: Compound was tested for narcotic agonist activity in mice by mouse hotplate procedure; Inactive at 120 uM/kg; assay type: functional, organism-based
Summary of the method: (§1)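 Male white Swiss-Webster mice, 25–35 g, at least five per dose. Baseline taken as three reaction times 15 min apart. Drug given s.c. in physiological saline. Hot plate read 10, 15 or 30 min after dosing, depending on compound class. Analgesia means postinjection time over double the control, with a 30 s cutoff. ED50 by probit analysis on free-base molar dose.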

Cavia porcellus [3] = organism: Cavia porcellus; test: Relative agonist molar potency on the electrically stimulated guinea pig myenteric plexus longitudinal muscle preparation at 10e-6; Inactive; assay type: functional; conditions: Muscle tissue
Summary of the method: (§2)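 Electrically stimulated guinea pig ileum myenteric plexus–longitudinal muscle, measuring inhibition of twitch. Compounds active at 10⁻⁷ M or below were run in at least three independent preparations. Reversibility was checked with naloxone 2 × 10⁻⁶ M in the bath.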

Mus musculus [4] = organism: Mus musculus; test: Narcotic antagonistic potency evaluated by morphine-induced Straub tail phenomenon in mice; assay type: functional, organism-based; conditions: read-out: pA2 (converted)
Mus musculus [5] = organism: Mus musculus; test: Compound was tested for narcotic agonist activity in mice by mouse hotplate procedure; assay type: functional; summary of the method: as §1
Cavia porcellus [6] = organism: Cavia porcellus; test: Relative agonist molar potency on the electrically stimulated guinea pig myenteric plexus longitudinal muscle preparation; assay type: functional, Muscle tissue; summary of the method: as §2
Mus musculus [7] = test: Compound was evaluated for antagonist activity only at subagonistic dose levels in mice by mouse hotplate procedure; Inactive at 17 uM/kg; assay type: functional, organism-based
Mus musculus [8] = test: Compound was evaluated for antagonist activity only at subagonistic dose levels in mice by mouse hotplate procedure; Inactive at 30 umol/kg; assay type: functional, organism-based
Mus musculus [9] = test: Compound was tested for narcotic agonist activity in mice by mouse hotplate procedure; Inactive at 55 uM/kg; assay type: functional, organism-based; summary of the method: as §1
Mus musculus [10] = test: Compound was evaluated for antagonist activity only at subagonistic dose levels in mice by mouse hotplate procedure; Inactive at 26 uM/kg; assay type: functional, organism-based
Mus musculus [11] = test: Compound was tested for narcotic agonist activity in mice by mouse hotplate procedure; Inactive at 60 uM/kg; assay type: functional, organism-based; summary of the method: as §1
Mus musculus [12] = test: Compound was evaluated for antagonist activity only at subagonistic dose levels in mice by mouse hotplate procedure; Inactive at 60 uM/kg; assay type: functional, organism-based
Mus musculus [13] = test: Compound was tested for narcotic agonist activity in mice by mouse hotplate procedure; Inactive at 100 uM/kg; assay type: functional, organism-based; summary of the method: as §1
Mus musculus [14] = test: Compound was evaluated for antagonist activity only at subagonistic dose levels in mice by mouse hotplate procedure; Inactive at 100 uM/kg; assay type: functional, organism-based
Mus musculus [15] = test: Compound was evaluated for antagonist activity only at subagonistic dose levels in mice by mouse hotplate procedure; Inactive at 115 uM/kg; assay type: functional, organism-based
Mus musculus [16] = test: Compound was tested for narcotic agonist activity in mice by mouse hotplate procedure; Inactive at 115 uM/kg; assay type: functional, organism-based; summary of the method: as §1
Mus musculus [17] = test: Compound was evaluated for antagonist activity only at subagonistic dose levels in mice by mouse hotplate procedure; Inactive at 15 umol/kg; assay type: functional, organism-based
Mus musculus [18] = organism: Mus musculus; test: Narcotic antagonistic potency evaluated in morphine-induced Straub tail phenomenon in mice; assay type: functional, organism-based; conditions: read-out: pA2 (converted)
Mus musculus [19] = organism: Mus musculus; test: Compound was tested for narcotic agonist activity (effective dose) by mouse hotplate procedure
Mus musculus [20] = test: Compound was tested for narcotic agonist activity in mice by mouse hotplate procedure; Inactive at 110 uM/kg; assay type: functional, organism-based; summary of the method: as §1
Mus musculus [21] = organism: Mus musculus; test: Compound was evaluated for antagonist activity only at subagonistic dose levels in mice by mouse hotplate procedure; assay type: functional
Mus musculus [22] = organism: Mus musculus; test: Compound was evaluated for antagonist activity only at subagonistic dose levels by mouse hotplate procedure; assay type: functional

## C=CC[C@@H]1CN(C)CC[C@@]1(OC(=O)CC)c1cccc(O)c1
Mus musculus [1]
  AD50: 12%
Mus musculus [2]
  ED50: inactive
Cavia porcellus [3]
  Potency: inactive
Mus musculus [4]
  Kb: ≥ 1000 nM

## C=CC[C@@H]1CN(C)CC[C@@]1(OC(=O)CC)c1ccccc1
Mus musculus [5]
  ED50: 0.54 µmol/kg
Cavia porcellus [6]
  Potency: 4.51
Mus musculus [4]
  Kb: ≥ 1000 nM

## CCC(=O)OC1(c2cccc(O)c2)CCN(C)CC1
Mus musculus [5]
  ED50: 110 µmol/kg
Cavia porcellus [6]
  Potency: 0.011
Mus musculus [7]
  AD50: inactive
Mus musculus [4]
  Kb: ≥ 1000 nM

## C=CC[C@H]1CN(CC=C)CC[C@@]1(OC(=O)CC)c1cccc(O)c1
Mus musculus [8]
  AD50: inactive
Mus musculus [9]
  ED50: inactive
Cavia porcellus [3]
  Potency: inactive
Mus musculus [4]
  Kb: ≥ 1000 nM

## C=CC[C@@H]1CN(CC=C)CC[C@@]1(OC(=O)CC)c1cccc(OC)c1
Mus musculus [5]
  Inhibition: 17%
Cavia porcellus [6]
  Potency: 0.033
Mus musculus [10]
  AD50: inactive
Mus musculus [4]
  Kb: ≥ 1000 nM

## C=CC[C@H]1CN(C)CC[C@@]1(OC(=O)CC)c1cccc(O)c1
Mus musculus [11]
  ED50: inactive
Mus musculus [12]
  AD50: inactive
Cavia porcellus [3]
  Potency: inactive
Mus musculus [4]
  Kb: ≥ 1000 nM

## CCC[C@@H]1CN(C)CC[C@@]1(OC(=O)CC)c1cccc(O)c1
Mus musculus [13]
  ED50: inactive
Cavia porcellus [3]
  Potency: inactive
Mus musculus [14]
  AD50: inactive
Mus musculus [4]
  Kb: ≥ 1000 nM

## CCC[C@H]1CN(C)CC[C@@]1(OC(=O)CC)c1cccc(O)c1
Mus musculus [13]
  ED50: inactive
Cavia porcellus [3]
  Potency: inactive
Mus musculus [14]
  AD50: inactive
Mus musculus [4]
  Kb: ≥ 1000 nM

## C=CC[C@H]1CN(C)CC[C@@]1(OC(=O)CC)c1cccc(OC)c1
Mus musculus [15]
  AD50: inactive
Cavia porcellus [3]
  Potency: inactive
Mus musculus [16]
  ED50: inactive
Mus musculus [4]
  Kb: ≥ 1000 nM

## C=CC[C@@H]1CN(C)CC[C@@]1(OC(=O)CC)c1cccc(OC)c1
Mus musculus [5]
  ED50: 34.7 µmol/kg
Mus musculus [17]
  AD50: inactive
Cavia porcellus [6]
  Potency: 0.12
Mus musculus [4]
  Kb: ≥ 1000 nM

## C=CCN1CC[C@]23c4c5ccc(O)c4O[C@H]2C(=O)CC[C@@]3(O)[C@H]1C5 [NALOXONE]
Mus musculus [18]
  Kb: 2.95 nM

## CN1CC[C@]23c4c5ccc(O)c4O[C@H]2[C@@H](O)C=C[C@H]3[C@H]1C5 [MORPHINE]
Mus musculus [19]
  ED50: 12.4 µmol/kg

## C=CC[C@@H]1CN(CC=C)CC[C@@]1(OC(=O)CC)c1cccc(O)c1
Mus musculus [20]
  ED50: inactive
Mus musculus [21]
  AD50: 74.13 µM/kg
Cavia porcellus [3]
  Potency: inactive
Mus musculus [4]
  Kb: ≥ 1000 nM

## O=C1CC[C@@]2(O)[C@H]3Cc4ccc(O)c5c4[C@@]2(CCN3CC2CC2)[C@H]1O5 [NALTREXONE]
Mus musculus [22]
  AD50: 0.031 µM/kg
Mus musculus [18]
  Kb: > 1000 nM
